Screens: PubChem BioAssay, several laboratories
core dimer inh: inhibitors of HCV core protein dimerization, primary screen, biochemical, TR-FRET, high-throughput | TR-FRET GST/Flag-core106 dimerization, 1536-well | inhibition, % at 5 µM | 0.33% of 300,000 active;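 active = inhibition above the mean of all tested compounds plus 3 SD, set per screening campaign, cut at about 45% in these data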
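Material: Tagged HCV core106 pair (GST and Flag) | Amount: GST-core106 13.5 nM, Flag-core106 17 nM | Medium: KF-containing HEPES buffer, pH 7.45, DTT, CHAPS, BSA | Reagent: Eu donor and XL665 acceptor anti-tag antibodies | Schedule: 4 h at 22.5 °C | Technique: Time-resolved FRET, ex 340 nm, em 617 and 671 nm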
NadD block: inhibitors of S. aureus NadD, primary screen, biochemical, colorimetric, uHTS; purified NadD enzyme, colorimetric absorbance read-out; Nicotinate-nucleotide adenylyltransferase NadD (Staphylococcus aureus N315); inhibition, % at 20 µM; AID 602399, 2012; 0.78% of 360,000 active; in the data active = inhibition above about 26%
Pemphigus Ab inh: inhibitors of pemphigus antibody binding to DSG3, primary screen, biochemical, bead-based, flow cytometry, scFv-GFP; DSG3-coupled beads, scFv-anti-DSG3-GFP binding; hits give low values; binding (percent of control), % at 10 µM; 0.48% of 310,000 active;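 active = binding more than 3 SD below its plate's average and above zero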;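 also: hits lower antibody fragment binding to DSG3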
TbMetRS inhib: T. brucei MetRS inhibitors, primary screen, biochemical, luminescence. methionyl-tRNA synthetase (Trypanosoma brucei brucei). purified T. brucei MetRS, ATP depletion, Kinase-Glo luminescence. inhibition, % at 11.9 µM. 0.4% of 360,000 active. AID 624268, 2012;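 active = inhibition above a per-plate cutoff of the control wells' mean inhibition plus 3 SD, cut at about 5.5% in these data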
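Material: parasite MetRS enzyme / Replication: singlicate, one well per compound / Signal: luminescence of leftover ATP / Schedule: 2 h aminoacylation at 25 °C after 15 min preincubation / Medium: HEPES-MgCl2-KCl buffer plus DTT, spermine, BSA, pyrophosphatase / Doses: 11.9 µM single point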
Rce1 inhib: yeast Rce1p protease inhibitors, primary screen, biochemical, fluorescence, cell-free homogeneous; CAAX prenyl protease 2 (Saccharomyces cerevisiae (strain ATCC 204508 / S288c)), Q03530; yeast membranes, quenched prenylated peptide cleavage fluorescence; calls only; 0.27% of 290,000 active; AID 2563, 2010;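 active = fall in fluorescence gain of 50% or more versus controls, with final raw signal at or below 3038400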
Target sequence (Q03530 whole entry, looked up): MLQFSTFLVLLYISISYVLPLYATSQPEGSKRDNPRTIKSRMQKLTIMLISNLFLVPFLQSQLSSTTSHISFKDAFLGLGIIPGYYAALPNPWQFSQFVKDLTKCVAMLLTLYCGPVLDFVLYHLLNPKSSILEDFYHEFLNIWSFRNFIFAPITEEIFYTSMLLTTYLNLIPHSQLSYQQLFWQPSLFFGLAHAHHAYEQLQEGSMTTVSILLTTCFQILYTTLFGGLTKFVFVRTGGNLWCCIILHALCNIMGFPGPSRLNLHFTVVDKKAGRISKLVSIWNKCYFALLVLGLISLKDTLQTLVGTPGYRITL
Tb MetRS conf: T. brucei MetRS inhibitors, confirmation, biochemical, luminescence | shares compounds with TbMetRS inhib | T. brucei MetRS enzyme, luminescence (ATP depletion) | inhibition, % at 11.9 µM | 93% of 1,400 active; in the data active = inhibition above about 7%
Jurkat tox: Jurkat T cell cytotoxicity, cytotoxicity control for T. brucei MetRS inhibitor project, luminescence, high throughput | AID 624413, 2012 | 12% of 1,400 active | Jurkat cells viability, ATP luminescence | inhibition, % at 8.3 µM | shares compounds with TbMetRS inhib; in the data active = inhibition above about 15%
Tb MetRS inh FP: T. brucei MetRS inhibitors, orthogonal assay for T. brucei MetRS inhibitor project, biochemical, fluorescence polarization; shares compounds with TbMetRS inhib; purified T. brucei MetRS; inhibition, % at 11.9 µM; 44% of 1,400 active; AID 651607, 2012; in the data active = inhibition above about 17%
A number is an active result. Compounds with a hit are over-represented: about 1.9% of the library has one in this group of screens.

How did Cc1ccc2nc(N3C(=O)C(O)=C(C(=O)c4ccc(C)o4)C3c3ccco3)sc2c1 (configuration not stated) do in these assays?
NadD block: inactive; Pemphigus Ab inh: inactive; TbMetRS inhib: inactive

Results for Cc1cc(=O)oc2cc(OCc3ccc(C(=O)OCC(=O)N(C)C4CCS(=O)(=O)C4)cc3)ccc12 (configuration not stated) ?
core dimer inh: inactive; NadD block: inactive; Pemphigus Ab inh: inactive; TbMetRS inhib: inactive

What do the screens show for `COc1ccc(C(C(=O)NC2CCCC2)n2c(C3CCN(C(C)=O)CC3)nc3ccccc32)cc1` (configuration not stated)?
TbMetRS inhib: inactive

What do the screens show for `Cc1ccc(NC(=O)CCC(=O)OCc2ccc(Br)cc2)cc1`?
core dimer inh: inactive; NadD block: inactive; Pemphigus Ab inh: inactive; TbMetRS inhib: 17; Rce1 inhib: inactive; Tb MetRS conf: 26; Jurkat tox: inactive; Tb MetRS inh FP: inactive

How did O=C(CSc1ccccc1)Nc1ccc(-c2nc3ccccc3[nH]2)cc1 do in these assays?
core dimer inh: inactive; NadD block: inactive; Pemphigus Ab inh: inactive; TbMetRS inhib: inactive; Rce1 inhib: inactive

What do the screens show for `O=C(NNc1ccc(Cl)cc1)c1cccs1`?
core dimer inh: inactive; NadD block: inactive; Pemphigus Ab inh: inactive; TbMetRS inhib: inactive; Rce1 inhib: inactive

What do the screens show for `COc1cc(C2C(C#N)=C(N)N(Nc3ccccc3)C3=C2C(=O)CC(C)(C)C3)ccc1OCc1ccccc1` (configuration not stated)?
core dimer inh: inactive; NadD block: inactive; Pemphigus Ab inh: inactive; TbMetRS inhib: inactive; Rce1 inhib: inactive

How did COc1ccc(Cc2nnc(NC(=O)CSc3ccccc3)s2)cc1OC do in these assays?
core dimer inh: inactive; NadD block: inactive; Pemphigus Ab inh: inactive; TbMetRS inhib: inactive; Rce1 inhib: inactive

How did O=C(CN1CCN(Cc2ccc3c(c2)OCO3)CC1)c1c[nH]c2ccccc12 do in these assays?
core dimer inh: inactive; NadD block: inactive; Pemphigus Ab inh: inactive; TbMetRS inhib: 14; Rce1 inhib: inactive; Tb MetRS conf: 27; Jurkat tox: inactive; Tb MetRS inh FP: inactive

Results for CCOC(=O)CN1C(=O)S/C(=C\c2ccc(-c3ccc(C(=O)O)c(Cl)c3)o2)C1=O ?
core dimer inh: inactive; NadD block: inactive; Pemphigus Ab inh: inactive; TbMetRS inhib: inactive; Rce1 inhib: inactive

What do the screens show for `O=C(COc1ccccc1)Nc1nc2ccccc2[nH]1`?
core dimer inh: inactive; NadD block: inactive; Pemphigus Ab inh: inactive; TbMetRS inhib: inactive; Rce1 inhib: inactive

Results for COC(=O)c1cc(-c2ccc(Cl)cc2Cl)n[nH]1 ?
core dimer inh: inactive; NadD block: inactive; Pemphigus Ab inh: inactive; TbMetRS inhib: 12.0; Rce1 inhib: inactive; Tb MetRS conf: 29.2; Jurkat tox: inactive; Tb MetRS inh FP: 17.8

How did COC(=O)c1ccc(C(=O)N2CCCC(N3CCN(c4ccc(F)cc4)CC3)C2)nc1 (configuration not stated) do in these assays?
core dimer inh: inactive; NadD block: inactive; Pemphigus Ab inh: inactive; TbMetRS inhib: inactive; Rce1 inhib: inactive

Results for COc1ccc(NC(=O)CN(C)C(=O)C2CC(=O)N(c3cccc4ccccc34)C2)cc1 (configuration not stated) ?
NadD block: inactive; Pemphigus Ab inh: inactive; TbMetRS inhib: inactive
